Values after ≈ are worked out from the molar mass of the structure shown.
How the values were obtained:
Assay type in all cases: functional
Streptococcus pneumoniae [1] = experiment: Antimicrobial activity against Streptococcus pneumoniae RCMB 010010 assessed as inhibition zone at 5 mg/ml after 24 hrs; settings: RCMB 010010, 24 h, read-out: IZ
In short: (§1)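 Agar diffusion on nutrient agar seeded with 10^6 CFU/mL bacteria. Filter-paper disks were loaded with 100 µL of a 5 mg/mL compound solution in DMF, with a DMF-only control. Incubation was 37 °C for 24 h. Inhibition zone in mm (mean ± SD, triplicate plates) was measured beyond the 6 mm diameter.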

Streptococcus pneumoniae [2] = experiment: Antimicrobial activity against Streptococcus pneumoniae RCMB 010010 assessed as absence of turbidity after 24 hrs; settings: RCMB 010010, 24 h
In short: (§2)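 Broth microdilution in Müller–Hinton broth. DMF stocks at 1000 µg/mL were diluted in broth to give twofold serial dilutions over 500–0.007 µg/mL. Bacterial inoculum was about 10^6 CFU/mL in 96-well plates, sealed and incubated at 37 °C for 24 h in a humid chamber. MIC was taken as the lowest concentration with no visible turbidity. DMF and uninoculated-medium controls were included. Only compounds giving zones >10 mm were tested.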

Bacillus subtilis [3] = experiment: Antimicrobial activity against Bacillis subtilis RCMB 010067 assessed as inhibition zone at 5 mg/ml after 24 hrs; settings: RCMB 010067, 24 h, read-out: IZ; in short: as §1
Bacillus subtilis [4] = experiment: Antimicrobial activity against Bacillis subtilis RCMB 010067 assessed as absence of turbidity after 24 hrs; settings: RCMB 010067, 24 h; in short: as §2
[5] = test system: Staphylococcus epidermidis; experiment: Antimicrobial activity against Staphylococcus epidermidis RCMB 010024 assessed as inhibition zone at 5 mg/ml after 24 hrs; settings: RCMB 010024, 24 h, read-out: IZ; in short: as §1
[6] = test system: Staphylococcus epidermidis; experiment: Antimicrobial activity against Staphylococcus epidermidis RCMB 010024 assessed as absence of turbidity after 24 hrs; settings: RCMB 010024, 24 h; in short: as §2
Escherichia coli [7] = experiment: Antimicrobial activity against Escherichia coli RCMB 010052 assessed as inhibition zone at 5 mg/ml after 24 hrs; settings: RCMB 010052, 24 h, read-out: IZ; in short: as §1
Escherichia coli [8] = experiment: Antimicrobial activity against Escherichia coli RCMB 010052 assessed as absence of turbidity after 24 hrs; in short: as §2
Proteus vulgaris [9] = experiment: Antimicrobial activity against Proteus vulgaris RCMB 010085 assessed as inhibition zone at 5 mg/ml after 24 hrs; settings: for zone of inhibition at 5000 µg/mL: RCMB 010085, 24 h, read-out: IZ; in short: as §1
Proteus vulgaris [10] = experiment: Antimicrobial activity against Proteus vulgaris RCMB 010085 assessed as absence of turbidity after 24 hrs; in short: as §2
Klebsiella pneumoniae [11] = experiment: Antimicrobial activity against Klebsiella pneumoniae RCMB 010093 assessed as inhibition zone at 5 mg/ml after 24 hrs; settings: for zone of inhibition at 5000 µg/mL: RCMB 010093, 24 h, read-out: IZ; in short: as §1
Klebsiella pneumoniae [12] = experiment: Antimicrobial activity against Klebsiella pneumoniae RCMB 010093 assessed as absence of turbidity after 24 hrs; in short: as §2
Aspergillus fumigatus [13] = experiment: Antifungal activity against Aspergillus fumigatus RCMB 02568 assessed as inhibition zone at 5 mg/ml after 48 hrs; settings: RCMB 02568, 48 h, read-out: IZ
In short: (§3)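 Disk diffusion on nutrient agar seeded with 10^4 CFU/mL fungus. Sterile filter-paper disks carried 100 µL of a 5 mg/mL DMF solution, and DMF alone served as control. Plates were incubated at 25 °C for 48 h. Mean inhibition zone in mm ± SD was read beyond the 6 mm diameter, in triplicate.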

Aspergillus fumigatus [14] = experiment: Antifungal activity against Aspergillus fumigatus RCMB 02568 assessed as absence of turbidity after 48 hrs; settings: RCMB 02568, 48 h
In short: as §2, with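 “Sabouraud liquid medium.” for “Müller–Hinton broth.”, “Fungal” for “Bacterial”, “10^4” for “10^6”, “25” for “37”, “48” for “24”, “included.” for “included. Only compounds giving zones >10 mm were tested.”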

[15] = test system: Syncephalastrum racemosum; experiment: Antifungal activity against Syncephalastrum racemosum RCMB 05922 assessed as inhibition zone at 5 mg/ml after 48 hrs; settings: RCMB 05922, 48 h, read-out: IZ
[16] = test system: Syncephalastrum racemosum; experiment: Antifungal activity against Syncephalastrum racemosum RCMB 05922 assessed as absence of turbidity after 48 hrs; settings: RCMB 05922, 48 h
Geotrichum candidum [17] = experiment: Antifungal activity against Geotrichum candidum RCMB 05097 assessed as inhibition zone at 5 mg/ml after 48 hrs; settings: RCMB 05097, 48 h, read-out: IZ; in short: as §3
Geotrichum candidum [18] = experiment: Antifungal activity against Geotrichum candidum RCMB 05097 assessed as absence of turbidity after 48 hrs; settings: RCMB 05097, 48 h
In short: as §2, with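 “Sabouraud liquid medium.” for “Müller–Hinton broth.”, “Fungal” for “Bacterial”, “10^4” for “10^6”, “25” for “37”, “48” for “24”, “included.” for “included. Only compounds giving zones >10 mm were tested.”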

Row | Compound | zone of inhibition at 5000 µg/mL (Streptococcus pneumoniae [1]) | MIC (Streptococcus pneumoniae [2]) | zone of inhibition at 5000 µg/mL (Bacillus subtilis [3]) | MIC (Bacillus subtilis [4]) | zone of inhibition at 5000 µg/mL [5] | MIC [6] | zone of inhibition at 5000 µg/mL (Escherichia coli [7]) | MIC (Escherichia coli [8]; RCMB 010052, 24 h) | zone of inhibition at 5000 µg/mL (Proteus vulgaris [9]) | MIC (Proteus vulgaris [10]; RCMB 010085, 24 h) | zone of inhibition at 5000 µg/mL (Klebsiella pneumoniae [11]) | MIC (Klebsiella pneumoniae [12]; RCMB 010093, 24 h) | zone of inhibition at 5000 µg/mL (Aspergillus fumigatus [13]) | MIC (Aspergillus fumigatus [14]) | zone of inhibition at 5000 µg/mL [15] | MIC [16] | zone of inhibition at 5000 µg/mL (Geotrichum candidum [17]) | MIC (Geotrichum candidum [18]) | also measured
1 | COc1ccc(-c2c(C#N)c(S)n(-c3ccc(S(=O)(=O)Nc4onc(C)c4C)cc3)c(=O)c2C#N)cc1 | 20.6 mm | 0.98 µg/mL (≈ 1.84 µM) | 22.4 mm | 0.98 µg/mL (≈ 1.84 µM) | 19.9 mm | 1.95 µg/mL (≈ 3.65 µM) | 20.6 mm | 0.98 µg/mL (≈ 1.84 µM) | 18.6 mm | 3.9 µg/mL (≈ 7.31 µM) | 21.4 mm | 0.98 µg/mL (≈ 1.84 µM) | 20.4 mm | 0.98 µg/mL (≈ 1.84 µM) | 16.3 mm | 31.2 µg/mL (≈ 58.6 µM) | 22.4 mm | 0.49 µg/mL (≈ 0.918 µM) | –
2 | Cc1noc(NS(=O)(=O)c2ccc(NC(=O)/C(C#N)=C/c3ccccc3)cc2)c1C | 18.4 mm | 7.81 µg/mL (≈ 18.5 µM) | 20.3 mm | 1.95 µg/mL (≈ 4.62 µM) | 19.1 mm | 3.9 µg/mL (≈ 9.23 µM) | 20.6 mm | 1.95 µg/mL (≈ 4.62 µM) | 18 mm | 7.81 µg/mL (≈ 18.5 µM) | 21.9 mm | 0.49 µg/mL (≈ 1.16 µM) | 17.1 mm | 15.6 µg/mL (≈ 37 µM) | 18.8 mm | 7.81 µg/mL (≈ 18.5 µM) | 20.9 mm | 0.98 µg/mL (≈ 2.32 µM) | –
3 | Cc1noc(NS(=O)(=O)c2ccc(NC(=O)/C(C#N)=C/c3ccc(Cl)cc3)cc2)c1C | 20.3 mm | 0.98 µg/mL (≈ 2.14 µM) | 25.6 mm | 0.03 µg/mL (≈ 0.0657 µM) | 22.3 mm | 0.49 µg/mL (≈ 1.07 µM) | 22.1 mm | 0.49 µg/mL (≈ 1.07 µM) | 19.2 mm | 3.9 µg/mL (≈ 8.54 µM) | 23.9 mm | 0.06 µg/mL (≈ 0.131 µM) | 20.3 mm | 0.98 µg/mL (≈ 2.14 µM) | 21.6 mm | 0.98 µg/mL (≈ 2.14 µM) | 24.6 mm | 0.12 µg/mL (≈ 0.263 µM) | –
4 | Cc1noc(NS(=O)(=O)c2ccc(NC(=O)/C(C#N)=C/c3ccco3)cc2)c1C | 16.9 mm | 15.6 µg/mL (≈ 37.9 µM) | 17.4 mm | 15.6 µg/mL (≈ 37.9 µM) | 16.2 mm | 31.2 µg/mL (≈ 75.8 µM) | 14.9 mm | 0.12 µg/mL (≈ 0.291 µM) | – | – | 15 mm | 0.12 µg/mL (≈ 0.291 µM) | 13.9 mm | 125 µg/mL (≈ 303 µM) | 12.1 mm | 500 µg/mL (≈ 1210 µM) | 14.6 mm | 62.5 µg/mL (≈ 152 µM) | –
5 | GENTAMICIN | – | – | – | – | – | – | – | – | – | – | – | – | – | – | – | – | – | – | MIC (Escherichia coli [8]): 1.95 µg/mL; inhibition zone (IZ) (Proteus vulgaris [9]): 23.4 mm; MIC (Proteus vulgaris [10]): 0.24 µg/mL; inhibition zone (IZ) (Klebsiella pneumoniae [11]): 26.3 mm; MIC (Klebsiella pneumoniae [12]): 0.03 µg/mL
6 | COc1ccc(N/N=C(\C#N)C(=O)Nc2ccc(S(=O)(=O)Nc3onc(C)c3C)cc2)cc1 | 17.3 mm | 15.6 µg/mL (≈ 33.4 µM) | 21.2 mm | 0.98 µg/mL (≈ 2.09 µM) | 20.2 mm | 1.95 µg/mL (≈ 4.16 µM) | 15.9 mm | 31.2 µg/mL (≈ 66.7 µM) | – | – | 20.2 mm | 1.95 µg/mL (≈ 4.16 µM) | 16.3 mm | 31.2 µg/mL (≈ 66.7 µM) | 18.6 mm | 3.9 µg/mL (≈ 8.32 µM) | 19.8 mm | 1.95 µg/mL (≈ 4.16 µM) | –

— ChEMBL document CHEMBL3351454, “Design, synthesis, antimicrobial evaluation and molecular docking studies of some new thiophene, pyrazole and pyridone derivatives bearing sulfisoxazole moiety” (2014)
